According to ChEMBL document CHEMBL4118076, “Azide-alkyne cycloaddition towards 1H-1,2,3-triazole-tethered gatifloxacin and isatin conjugates: Design, synthesis and in vitro anti-mycobacterial evaluation” (Eur J Med Chem, 2017):
Values after ≈ are worked out from the molar mass of the structure shown.

How the values were obtained:
Assay type in all cases: functional
[1] = test system: Mycobacterium tuberculosis; assay: Antimycobacterial activity against multidrug resistant Mycobacterium tuberculosis after 3 to 7 days by rapid direct susceptibility test
Procedure, shortened: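 Two-fold DMSO dilutions, 0.0125 to 200 μg/mL for H37Rv and 0.062 to 128 μg/mL for the MDR strain (resistant to INH, RIF and ethambutol), mixed with suspension containing 4×10^-3 mg cells. Sealed plates incubated at 37 °C in a wet box. Growth was read visually under high magnification at 3 days and again 7 days later. MIC is the lowest concentration giving complete growth inhibition.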

[2] = Resistance index, ratio of MIC90 for multidrug resistant Mycobacterium tuberculosis to MIC90 for Mycobacterium tuberculosis H37Rv
[3] = test system: Mycobacterium tuberculosis; assay: Potency index, ratio of gatifloxacin MIC90 to compound MIC90 for multidrug resistant Mycobacterium tuberculosis
[4] = test system: Mycobacterium tuberculosis; assay: Potency index, ratio of rifampicin MIC90 to compound MIC90 for multidrug resistant Mycobacterium tuberculosis
[5] = test system: Mycobacterium tuberculosis; assay: Potency index, ratio of isoniazid MIC90 to compound MIC90 for multidrug resistant Mycobacterium tuberculosis

| SMILES | MIC90 [1] [µg/mL] | further results |
| --- | --- | --- |
| NNC(=O)c1ccncc1 [ISONIAZID] | > 128 | – |
| COc1c(N2CCNC(C)C2)c(F)cc2c(=O)c(C(=O)O)cn(C3CC3)c12 (centres undefined) [GATIFLOXACIN] | 1 (≈ 2.66 µM) | – |
| COc1c(N2CCN(Cc3cn(CCN4C(=O)C(=O)c5cc(F)ccc54)nn3)C(C)C2)c(F)cc2c(=O)c(C(=O)O)cn(C3CC3)c12 (centres undefined) | 0.5 (≈ 0.772 µM) | Ratio [2]: < 1 |
| COc1c(N2CCN(Cc3cn(CCN4C(=O)/C(=N\O)c5cc(F)ccc54)nn3)C(C)C2)c(F)cc2c(=O)c(C(=O)O)cn(C3CC3)c12 (centres undefined) | 1 (≈ 1.51 µM) | – |
| CO/N=C1\C(=O)N(CCn2cc(CN3CCN(c4c(F)cc5c(=O)c(C(=O)O)cn(C6CC6)c5c4OC)CC3C)nn2)c2ccc(C)cc21 (centres undefined) | 0.5 (≈ 0.743 µM) | Ratio [2]: < 1 |
| CO[C@H]1/C=C/O[C@@]2(C)Oc3c(C)c(O)c4c(O)c(c(/C=N/N5CCN(C)CC5)c(O)c4c3C2=O)NC(=O)/C(C)=C\C=C\[C@H](C)[C@H](O)[C@@H](C)[C@@H](O)[C@@H](C)[C@H](OC(C)=O)[C@@H]1C [RIFAMPIN] | 32 (≈ 38.9 µM) | – |
| COc1c(N2CCN(Cc3cn(CCN4C(=O)C(=O)c5cc(Cl)ccc54)nn3)C(C)C2)c(F)cc2c(=O)c(C(=O)O)cn(C3CC3)c12 (centres undefined) | 0.5 (≈ 0.753 µM) | – |
| COc1c(N2CCN(Cc3cn(CCN4C(=O)/C(=N\O)c5cc(C)ccc54)nn3)C(C)C2)c(F)cc2c(=O)c(C(=O)O)cn(C3CC3)c12 (centres undefined) | 8 (≈ 12.1 µM) | – |
| COc1c(N2CCN(Cc3cn(CCN4C(=O)C(=O)c5ccccc54)nn3)C(C)C2)c(F)cc2c(=O)c(C(=O)O)cn(C3CC3)c12 (centres undefined) | 4 (≈ 6.35 µM) | – |
| CO/N=C1\C(=O)N(CCn2cc(CN3CCN(c4c(F)cc5c(=O)c(C(=O)O)cn(C6CC6)c5c4OC)CC3C)nn2)c2ccc(Cl)cc21 (centres undefined) | 0.25 (≈ 0.361 µM) | Ratio [3]: >=4 - 512; Ratio [4]: >=4 - 512; Ratio [5]: >=4 - 512 |
| COc1c(N2CCN(Cc3cn(CCN4C(=O)/C(=N\O)c5cc(Cl)ccc54)nn3)C(C)C2)c(F)cc2c(=O)c(C(=O)O)cn(C3CC3)c12 (centres undefined) | 2 (≈ 2.95 µM) | – |
| COc1c(N2CCN(Cc3cn(CCN4C(=O)C(=O)c5cc(C)ccc54)nn3)C(C)C2)c(F)cc2c(=O)c(C(=O)O)cn(C3CC3)c12 (centres undefined) | 1 (≈ 1.55 µM) | Ratio [2]: < 1 |
| CO/N=C1\C(=O)N(CCn2cc(CN3CCN(c4c(F)cc5c(=O)c(C(=O)O)cn(C6CC6)c5c4OC)CC3C)nn2)c2ccc(F)cc21 (centres undefined) | 0.25 (≈ 0.369 µM) | Ratio [3]: >=4 - 512; Ratio [4]: >=4 - 512; Ratio [5]: >=4 - 512 |
| CO/N=C1\C(=O)N(CCn2cc(CN3CCN(c4c(F)cc5c(=O)c(C(=O)O)cn(C6CC6)c5c4OC)CC3C)nn2)c2ccccc21 (centres undefined) | 1 (≈ 1.52 µM) | – |
| COc1c(N2CCN(Cc3cn(CCN4C(=O)/C(=N\O)c5ccccc54)nn3)C(C)C2)c(F)cc2c(=O)c(C(=O)O)cn(C3CC3)c12 (centres undefined) | 8 (≈ 12.4 µM) | – |
